# Bioassay records: PubChem BioAssay, Broad Institute
# A selection follows.
# PGC1a acetyl up: compounds raising PGC1a acetylation signal, primary screen, PGC1a modulator project, cell-based, U2OS, AlphaScreen, signal-increasing mode | activation, % at 15.6 µM | overnight | hit rate 0.21% among 350,000 | AID 651723, 2012;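 active means every replicate reaching activation of at least 50%, whatever the mean replicate activation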;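 further: hits raise the AlphaScreen acetylation signal above neutral controls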
#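 System – flag-PGC1a/GCN5 U2OS cells · Quantity – 7000 U2OS cells per well · Signal – AlphaScreen proximity luminescence, anti-acetyl-lysine antibody · Schedule – overnight compound treatment, 37 °C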
# Hits are given with their value; . = inactive.
SMILES,PGC1a acetyl up
COc1ccccc1C#Cc1ccc2c(c1)O[C@@H](CN(C)Cc1cccnc1)[C@H](C)CN([C@H](C)CO)S2(=O)=O,.
Cc1noc(C)c1NC(=O)N(C)C[C@H]1Oc2c(NC(=O)c3nc4ccccc4s3)cccc2C(=O)N([C@H](C)CO)C[C@H]1C,.
COc1ccc(-c2cn[nH]c2-c2ccc(O)cc2O)cc1,.
CCOC(=O)CCS(=O)(=O)c1nc(-c2ccccc2)cc(C(F)(F)F)n1,.
COC(=O)C1=C(N)OC2=C(C(=O)CC(C)(C)C2)C1c1cccs1 (centres undefined),56.9
O=C1/C(=C/c2ccncc2)CCC/C1=C\c1ccncc1,.
Oc1ccc(C=Nc2ccc(N3CCOCC3)cc2)c(O)c1,.
Cc1ccc(CNC(=O)c2ccc(CS(=O)(=O)c3ccccc3)o2)cc1,.
O=C(c1cccc(F)c1)N1CCN(C(=O)c2cc(-c3ccc(Cl)cc3Cl)on2)CC1,.
COc1ccc(OC)c(-n2c(-c3ccc(C)cc3)n[nH]c2=S)c1,70
CC(C)C12CN3CC(C(C)C)(CN(C1)C3c1ccc3c(c1)OCO3)C2=O (centres undefined),79.8
COCCNC(=O)CN1CCC(NC(=O)C(C)(C)C)CC1,.
CCn1c(C(=O)NC2CCC(C)CC2)cc2sccc21 (centres undefined),.
O=C1NC2(CCC3(CC2)OCCO3)NN1c1ccccc1,.
CCCNC(=O)CN(C)C(=O)c1n[nH]c2ccccc12,.
CC1C(=O)CCCCCCCCCC2C1(N1CCOCC1)CS2(=O)=O (centres undefined),61
CO[C@H]1CN(C)C(=O)c2ccc(NC(=O)Nc3ccccc3F)cc2OC[C@@H](C)NC[C@@H]1C,.
O=CNCCc1nc2ccccc2n1CCc1ccccc1,.
CC(C)c1ccc(/C=C2\CC/C(=C\C=N\N(C)C)C2=O)cc1,57.1
N#C[C@@H]1[C@H](c2ccccc2C2=CCCCC2)[C@H](CO)N1C(=O)Cc1ccncc1,.
CO[C@H]1CN(C)C(=O)c2cc(NC(=O)NC(C)C)ccc2OC[C@H](C)N(Cc2ccc(-c3ccccn3)cc2)C[C@@H]1C,.
COc1cc2nc(SCc3c(C)noc3C)n(CCC3=CCCCC3)c(=O)c2cc1OC,.
O=C(N/N=C/c1ccc(O)c2ncccc12)c1cccc(Br)c1,.
COc1ccc(CN(C)C[C@@H]2Oc3ccc(NS(=O)(=O)c4c(C)noc4C)cc3C(=O)N([C@H](C)CO)C[C@H]2C)cc1,.
O=C(Cc1cccc(NC(=O)C2CCN(C(=O)c3ccccc3)CC2)c1)Nc1cccc(C(=O)N2CCCCC2)c1,.
SMILES,PGC1a acetyl up
O=C(NCc1cccc(Cl)c1)c1ccc(-n2ccnc2)c2ccoc12,52
O=C(N[C@@H]1CC[C@@H](CCNS(=O)(=O)c2ccccc2Cl)O[C@@H]1CO)c1ccc(F)cc1,.
COc1ccc(NC(=O)N[C@@H]2C=C[C@@H](CC(=O)NCc3ccccn3)O[C@@H]2CO)cc1,.
COc1ccccc1/C=C1\SC(=O)N(CCC(=O)NCCCn2ccnc2)C1=O,214.0
COC(=O)c1ccc2[nH]c3cccc(/C(=C/c4ccccc4)c4ccccc4)c3c2c1,61
Cc1cc2c(c(/C=C/C(=O)c3ccccc3)c1)OC1(C=C2)Oc2ccccc2C(=O)N1C (centres undefined),.
COCC(=O)NCc1nc2ccccc2n1Cc1ccccc1F,.
CCOc1ccc(C(=O)N/N=C(\c2ccccc2)c2ccccn2)cc1,.
C[C@H](NS(=O)(=O)c1ccc2c(c1)OCCCO2)C(=O)N1CCN(Cc2ccccc2)CC1,.
CC(=O)Nc1nc(C)c(Oc2ccc(Cl)cc2)c(=O)[nH]1,.
CC(C)Cc1nnc(NC(=O)c2cc3c(s2)CCC3)s1,.
O=C(Cc1cccc(NC(=O)C2CCCN(C(=O)c3ccccc3)C2)c1)Nc1cccc(C(=O)N2CCOCC2)c1 (centres undefined),.
O=C1C=CCCN1C(=O)/C=C/c1ccccc1Cl,.
Cc1cc(N2CCN(C)CC2)nc(=S)[nH]1,.
CC(C)c1nnc(NC(=O)CCS(=O)(=O)c2nc(-c3cccs3)cc(C(F)(F)F)n2)s1,102.8
C[C@H](NC(=O)C[C@H]1C[C@@H]2c3cc(NC(=O)Nc4ccc(C(F)(F)F)cc4)ccc3O[C@@H]2[C@@H](CO)O1)c1ccccc1,.
C[C@@H]1CN([C@H](C)CO)C(=O)Cc2cc(NC(=O)Nc3ccccc3)ccc2O[C@H]1CN(C)Cc1ccccc1,.
O=C(Nc1nc(C2C3CC4CC(C3)CC2C4)cs1)c1cc2cc([N+](=O)[O-])ccc2oc1=O (centres undefined),52
CNC(=O)c1nnsc1S(=O)c1ccc(Cl)cc1 (centres undefined),116.7
COc1ccc(OC)c(NC(=O)C2C(C(=O)O)C3(Cl)C(Cl)=C(Cl)C2(Cl)C3(Cl)Cl)c1 (centres undefined),.
CCOCCCNC(=O)C1CCN(C(=O)Nc2ccc(C)cc2)CC1,.
O=C(CS(=O)CC(=O)Nc1cccc2c1CCCC2)Nc1ccc(F)cc1 (centres undefined),66
CC(NS(=O)(=O)c1ccccc1Cl)C1CC2CCC1C2 (centres undefined),102
C[C@H]1CN([C@@H](C)CO)C(=O)CCCn2cc(nn2)CO[C@H]1CN(C)S(=O)(=O)c1ccc(Cl)cc1,.
C[C@@H]1CCCCO[C@H](CN(C)Cc2ccc3c(c2)OCO3)[C@@H](C)CN([C@@H](C)CO)C(=O)c2cc(NC(=O)Nc3ccc(C(F)(F)F)cc3)ccc2O1,.
SMILES,PGC1a acetyl up
O=C(Cc1ccccn1)NCC[C@@H]1CC[C@H](NC(=O)Nc2ccc(C(F)(F)F)cc2)[C@@H](CO)O1,.
C[C@@H]1CN([C@@H](C)CO)C(=O)c2cccc(NC(=O)C3CCCCC3)c2O[C@@H]1CN(C)CC1CCCCC1,.
COc1ccccc1C(=O)Nc1nnc(CCc2ccccc2)s1,69.0
O=C1Nc2c(Br)cc(Br)c3cccc1c23,.
C#CCN(C[C@@H]1[C@@H](OC(=O)Nc2cccs2)[C@@H](OC(=O)Nc2cccs2)Cn2c(=O)ccc(=O)n21)S(=O)(=O)c1ccc(C)cc1,.
O=C(NCc1ccc2c(c1)OCO2)c1ccc(NC(=O)C2CCCO2)cc1 (centres undefined),66
C#CCN(C[C@@H]1[C@@H](OC(=O)NCC2CCCCC2)[C@@H](OC(=O)NCC2CCCCC2)Cn2c(=O)ccc(=O)n21)S(=O)(=O)c1ccc(C)cc1,.
CCCNC(=O)COC(=O)c1ccccc1C(=O)c1ccc(Cl)c([N+](=O)[O-])c1,127
CN(C)C(=S)Nc1ccc(Br)c(Cl)c1,.
Cc1ccc(NCC(=O)N/N=C\C(Br)=C\c2ccccc2)cc1,145.3
CN(C)S(=O)(=O)c1ccc(N2CCCC2)c(C(=O)NCc2cccc(C(F)(F)F)c2)c1,93
CCCCCC(=O)N/N=C/c1ccc([N+](=O)[O-])o1,105
C[C@H]([C@@H](N)C(=O)N[C@@H](C(=O)O)[C@@H]1O[C@H](n2ccc(=O)[nH]c2=O)[C@@H](O)[C@H]1O)[C@@H](O)c1ccc(O)cn1,.
CC1=NN(C(=O)c2ccc(C)cc2)C(O)(C(F)(F)OC(F)(F)F)C1 (centres undefined),55
COc1ccc(Oc2c(Cl)cnn(-c3ccc(F)cc3)c2=O)cc1,81
O=C1Nc2cc(S(=O)(=O)N3CCCC3)ccc2N2CCCC12 (centres undefined),95
O=C(O)c1ccc(N=Nc2c(O)[nH]c3ccccc23)cc1,.
COC(=O)c1ccc[n+](CC(=O)c2ccc(Br)cc2)c1,.
